For 38 variants, yeast fitness results are on record in the RNAGym collection of RNA variant scans (doi:10.1126/science.aae0568).

This sample holds only a part of the variants without activity.

The labels stand for the following.
B1: tRNA (parent)
chain: GUUCCGUUGGCGUAAUGGUAACGCGUCUCCCUCCUAAGGAGAAGACUGCGGGUUCGAGUCCCGUACGGAACG

Variants of B1 are the subject of this series. The series can be described thus: yeast fitness relative to wild type (ratio to wild type); higher = fitter; tRNA-Arg(CCU), competitive growth, 37 C, YPD. Summed up:
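Variants of the tRNA-Arg(CCU) gene were chemically synthesised with a 3% per-site mutation rate across 69 sites and placed at the native genomic locus in Saccharomyces cerevisiae. Six parallel replicates of the pooled strains were competed in YPD at 37°C for 24 hours, and gene amplicons from the start and end populations were read by 100-nucleotide paired-end sequencing. Darwinian fitness relative to wild type was derived from changes in genotype frequencies. Genotypes required ≥ 100 starting reads, and estimates < 0.5 were set to 0.5.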
As to GUUCCGUUGGCGUCAUGGUAACGUGUCUCCCUCCUAAGGAGAAGACUGCGGGUUCGGGUUCCGUACGCAACG, the yeast fitness is no more than 0.5.

Take GUUCAGUUGGCGUAAUGGUAACGCGUCUCCCUCCUAAGAAGAAGACUGUGGGUUCGAGUCCCGUACGGAACG: the yeast fitness turned out to be 0.541. As to GUUCUGUUGGCGUAAUGGUAACGCGUCUACCUCCUAAGGAGGAGACUGCGGGUUCGAGUCGCGUACGGAACG, the yeast fitness is no more than 0.5. For GUUCCGUUGGCGUAAUGGUAACGAGUGUCCCUCCUAAGGAGAAGACUGCGGGUUCGAGUCUCGUACGGAACG the value was 0.575; for GUCCCGUUGGCGUAAUGGUAACGCGUCUCCCUCCUUAGAAGAAGACUGCGGAUUCGAGUCCCGUACGGAACG, no more than 0.5.

GUUGCGUUGGCGUAAUGGUAACGCGUCUCCCUCCCAAGGAGAAGACUGUGGGUUCGAGUCCCGUACGGAACG: the yeast fitness turned out to be 0.533. In the case of GUUCCGUUGGCGUAAUGGUAGCGCGCCUCCCUCCUAAGGUGAAGACUGUGGGUUCGAGUCCCGUACGGAACG it was no more than 0.5. In the case of GUUCCGUUGGCGUAAUGGUAACGCGUCUCCCUCUUCAGGAGAAGACUGCGGGCUCGAGUCCCGUACGGAACG it was no more than 0.5.

With GUUCCGUUGGUGUAAUGGUAACGAGUCUCCCUCCUAAGGAGAGGACUGCGGGUUCGAGUCCAGUACGGAACG, the yeast fitness is no more than 0.5.

As to GUUCCGUUGGCGUAAUGGUAGCGCGUCUCCCUCCUAAGGAGAAGACUGCGGGUUCGCGUCCCGUACGGAACG, the yeast fitness was determined as 0.709.

Consider GUUUCGUUGGCGUAAUGGUAACGCGUCUCCCUCCUAAGGAGAAGACUGCGGGUUCGAGUGCCCUACGGAACG, for which the yeast fitness is no more than 0.5. In the case of GUUCGGUUGGCGUAAUGGUAACGCGUCUCCCUCAUCAGGAGGAGACUGCGGGUUCGAGUCCCGUACGGAACG it was no more than 0.5; in that of GUUCCGUUGGCGUAAUGGUAACGCGUCUCCUUCCUAAGGAGAAGAGUGCGGGUUCGAGUCCCAUACGGAACG, 0.606. In the case of GUACCGUUGGCGUAAUGGUAACGCGUCUCCCUCCUAAGGCGAAGACAGCGGGUUCGAGUCCCGUACGGAACG it was 0.647; in that of GUUCCAUUGGAGUAAUGGUAACGCGUCUCCCACGUAAGGAGAAGACUGCGGGUUCGAAUCCCGUACGGAACG, no more than 0.5; in that of GUUCCGUUGGCGUGAUGGUAACGCGUCUACCUCCUAAGGAGAAGACUGCGGGUUCGAGUCCUGUACGGAACG, no more than 0.5.

GUUCCGUUGGUGUAGUGGUAACGCGUGUCCCUCCUAAGGAGAAGACUGCGGGUUCGAGUCCCGUACGGAACG: the yeast fitness was 0.544.

On to GUUCCGUUGGCGUAAUGGUAACGCGUUUCCCUCCUAAGGAGAAGUCUGCGGGUUCGAGUCCCGUACGGAACG, for which the yeast fitness is 1.02. Turning to GUUCCGUUGGUGUAAUGGUAACGCGUCUCCCUCCUAAGGAGAAGACUGUGGGUUCGAGUCGCGUCCGGAACG, the yeast fitness came out at 0.534. For GUUCAGAUGGCGUAAUGGUAGCGCGUCUCCCUCCUAAGGAGAAGACUGCGGGUUCGAGUCGCGUAGGGAACG the value was no more than 0.5. In the case of GUUCCGUUGGCGUGAUGGUAACGCGUCUCCCUCCAAAGGAGUAGAGUGCGGGUUCAAGUCCCGUACGGACCG it was 0.569; in that of GUACCGUUGGCGUAAUGGUAACGCGUCUCCUUCCGAAGGAGAAGACUGCGGGUUCGAGUCCUGUACGGAACG, no more than 0.5. In the case of GUUCCGUUGGCGUAAUGGUAAAGCGUCCCCCUCCUAAGGAGGAGACAGCGGGUUCGAGUCCCGUACGGAACG it was 0.64. For the variant GUUCAGUUGGCGUAAUGGUAACGCGUCUCCCUCCUAAGGAGAAGACUGCGGAUUCGAGUCCCGUACGGAACG, the yeast fitness amounted to 0.641.

As to GUUCCGUUGGCGUAAUCGUAACGCAUCUCCCACCUAAGGAGAGGACUGCGGGUUCGUGUCCCGUACGGAACG, the yeast fitness was 0.546. In the case of GUUCCGUUGGCGUAAUGGUAACGCGUCUCCCUCCUAAGGAGAAGACUGCGGGUUCGAGAGCCGUACGGAACG it was 0.655. Regarding GUUCGGUAGGCGUAAUGGUCACGCGUCUCCCUCCUAAGGAGACGAAUGCGGGUUCGAGUCCCGUACGGAACG, the yeast fitness is no more than 0.5.

For GUUCCGUUGGCGUAAUGGUAACGCGUCUCCCUCCUAAGGAGAAGCCUGUGGGUUCGAGUCCCAUACGGAACG, the yeast fitness worked out at 0.74. For GUUUCGUUGGCGUAAUGGUAACGCGUCUCCCUCCUACAGAGAAGACUGCGGGUUCGAGUCCCGUACGGAACG the value was 0.613; for GUUCCGUUGGCGUAAUGGUAUCGCGUCUCUCUCCUGAGGAGAAAACUGCGGGUUCGAGUCCCGUACGGAACG, no more than 0.5. For GUUCUGUUGGCGUAAUGGUAACGCGUCUCCCUCCUAAGGAGAAGACUGUGGGUUCGAGUCCCGUAAAGAACG the value was no more than 0.5. In the case of GUUCAGUUGGCGUAAUGGUAACGCGUCUCCCUCCUAAAGAGAAGACCGCGGGUUCGAGUCCCGUACGGAACG, the yeast fitness worked out at 0.599. In the case of GUUUCGUUGACGUAAUGGUAAUGCGUCUCCCUCCUAAGGAGAACACUGCGGGUUCGAGUCCCGUACGGAACG it was no more than 0.5. For GUGCGGUUGGUGUAAUGGUAACGCGUCUUCCCCCUAAGGAGAAGACUGCGGGUUCGAGUCCCGUACGGAACG the value was no more than 0.5; for GUUCCGUUGGCGUAAUCGUAACGCGUCUCCCUCCUAAGGAGAAGACUGCGGGUUCCGGUCCCGUACGUAACG, 0.571. Take GUUCCGUUGGCGUAUUGGUAACGCGUCUCCCUUCUAAGGAGAAGACUGCGGGUUCGAGUCCCGUACGGAACG: the yeast fitness was found to be 0.724. With GUUCCGUUGGCGUAAUGGUAACGCGUCUCCCUCCUAAGGAGAAAACUGCGGGUUCGAGUCCCAUACGGAACG, the yeast fitness came to 0.97. For the variant GUUCCGCUGGCGUAAUGGUAACGCGUCUCCCUUCUAAGGAGAAGACUGUGGGUUCGAGUCCCGUACGGAUCG, the yeast fitness is no more than 0.5.
